Screening results from PubChem.
Most compounds without a hit are left out; they make up all but 2.3% or so of the library.
MC4R antagonist = MC4R antagonists of cAMP signaling, primary screen, cell-based, TR-FRET, antagonist arm of biased-ligand search. Melanocortin receptor 4 (Homo sapiens), P32245. MC4R-expressing cells, MTII-stimulated cAMP, LANCE TR-FRET. inhibition, % at 6.5 µM. 360,000 tested, 0.48% active. AID 540295, 2011;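 active means inhibition above its plate's cutoff, the mean of tested wells on that plate plus 3 SD, cut at about 29% in these data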;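 further: 0% = Melanotan II alone and 100% = Melanotan II plus saturating MCL0020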
Target sequence (P32245 whole entry, looked up): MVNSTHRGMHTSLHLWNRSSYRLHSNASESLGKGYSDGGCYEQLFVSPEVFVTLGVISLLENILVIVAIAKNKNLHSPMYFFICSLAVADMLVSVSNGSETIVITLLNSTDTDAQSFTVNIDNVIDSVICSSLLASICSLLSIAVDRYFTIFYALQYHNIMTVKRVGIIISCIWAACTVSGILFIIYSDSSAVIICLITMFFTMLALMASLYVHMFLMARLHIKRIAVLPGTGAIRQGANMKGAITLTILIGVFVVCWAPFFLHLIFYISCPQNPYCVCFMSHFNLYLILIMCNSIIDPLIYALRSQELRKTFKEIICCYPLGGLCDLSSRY
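System: U2OS-MC4R stable cell line; Technique: Eu-cAMP/anti-cAMP TR-FRET, emission 671 nm; Repeats: single well per compound; Also added: Melanotan II; Dosing: one concentration, 6.5 µM nominal; Schedule: 30-min compound, 1-h challenge, 1-h detection, room temperature.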
MC4R barr agon = MC4R agonists recruiting beta-arrestin, primary screen, cell-based, luminescence, agonist arm of biased-ligand search; 360,000 tested, 0.98% active; activation, % at 8.9 µM; U2OS MC4R beta-arrestin complementation; percent of melanotan II response, DMSO zero; AID 540308, 2011; Melanocortin receptor 4 (Homo sapiens), P32245;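 active means activation above a per-plate cutoff, the mean activation of sample wells on that plate plus 3 SD, cut at about 8% in these data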
bovine MsrA act = bovine MsrA enzyme activators, primary screen, biochemical, absorbance, HTS; Methionine sulfoxide reductase A (Bos taurus); purified bovine MsrA, absorbance read-out; activation, % at 10.6 µM; 360,000 tested, 0.3% active; AID 602163, 2012; in the data active means activation above about 7.5%;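 further: 0% = vehicle and 100% = reference activator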
MsrA inhibitor = bovine MsrA enzyme inhibitors, primary screen, biochemical, absorbance, HTS | AID 651718, 2012 | purified bovine MsrA, absorbance read-out | inhibition, % at 15.5 µM | 360,000 tested, 0.75% active; in the data active means inhibition above about 4.5%;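 further: 0% = vehicle wells with enzyme and 100% = reference inhibitor wells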
U2OS cAMP counter = nonselective cAMP signaling inhibitors, parental cells, counter-screen for MC4R biased antagonist project, cell-based, TR-FRET, U2OS, forskolin, triplicate; shares compounds with MC4R antagonist; LANCE TR-FRET; inhibition, % at 6.5 µM; 1,600 tested, 26% active;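 active means mean inhibition over triplicates above the low-control well mean plus 3 SD, set per campaign, cut at about 13% in these data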;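 further: signal is single emission at 671 nm which falls as cellular cAMP rises; 0% = forskolin-stimulated wells and 100% = buffer without forskolin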
MC4R antag conf = MC4R cAMP antagonists, retest, confirmation, cell-based, TR-FRET. MC4R-expressing cells, MTII-stimulated cAMP. shares compounds with MC4R antagonist. inhibition, % at 6.5 µM. 1,600 tested, 27% active; in the data active means inhibition above about 29%;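 further: 0% = agonist stimulated wells alone and 100% = agonist stimulated wells plus saturating reference antagonist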
An asterisk follows results filed as active.

Results for Cc1cc(NC(=O)CCCC(=O)O)nc(C)n1 ?
MC4R antagonist: -1; MC4R barr agon: 1; bovine MsrA act: -10; MsrA inhibitor: 1

How did Cc1ccc(OCC(=O)Oc2cccc(C)c2)cc1 do in these assays?
MC4R antagonist: -5; MC4R barr agon: 1; bovine MsrA act: -2; MsrA inhibitor: -1

How did CNC(=S)N(CCc1c(C)[nH]c2ccccc12)Cc1ccco1 do in these assays?
MC4R antagonist: 15; MC4R barr agon: -1; bovine MsrA act: -1; MsrA inhibitor: 0

How did Cc1nnc2n(-c3ccccc3)c(=O)c3c4c(sc3n12)CCCC4 do in these assays?
MC4R antagonist: 29*; MC4R barr agon: -1; bovine MsrA act: -3; MsrA inhibitor: 1; U2OS cAMP counter: 0; MC4R antag conf: 16

How did O=C(CNC(=O)c1ccc(Oc2ccccc2)cc1)OC1CCCCC1=O (stereo not drawn) do in these assays?
MC4R antagonist: 34*; MC4R barr agon: -2; bovine MsrA act: 1; MsrA inhibitor: 1; U2OS cAMP counter: 12; MC4R antag conf: 24

Results for COc1ccc(Cl)cc1-c1n[nH]c(=S)o1 ?
MC4R antagonist: 72*; MC4R barr agon: -1; bovine MsrA act: -2; MsrA inhibitor: 2; U2OS cAMP counter: 45*; MC4R antag conf: 78*

What do the screens show for `Cc1cc(C)c(NC(=O)c2cccc(NC(=O)c3ccco3)c2)c(C)c1`?
MC4R antagonist: 30*; MC4R barr agon: -1; bovine MsrA act: -1; MsrA inhibitor: 0; U2OS cAMP counter: -2; MC4R antag conf: -18

How did Cc1cccc2c1NC(=O)/C2=C\C(=O)c1cccs1 do in these assays?
MC4R antagonist: 30*; MC4R barr agon: -1; bovine MsrA act: -1; MsrA inhibitor: -1; U2OS cAMP counter: 3; MC4R antag conf: 4

Results for O=C(Cc1c(O)c2ccccc2oc1=O)c1ccc(C(F)(F)F)cc1 ?
MC4R antagonist: 4; MC4R barr agon: -2; bovine MsrA act: -4; MsrA inhibitor: 2

What do the screens show for `COc1ccc(C(=O)N/N=C(\C)CC(=O)Nc2ccccn2)cc1OC`?
MC4R antagonist: 10; MC4R barr agon: 0; bovine MsrA act: 0; MsrA inhibitor: 0

Results for CCOC(=O)c1c(C)[nH]c(C(=O)CSc2nc(C)cc(C)n2)c1C ?
MC4R antagonist: -3; MC4R barr agon: -3; bovine MsrA act: -6; MsrA inhibitor: -1

Results for O=C(NNc1ccccc1)C(=O)NNS(=O)(=O)c1ccc(CCCl)cc1 ?
MC4R antagonist: 16; MC4R barr agon: 0; bovine MsrA act: -2; MsrA inhibitor: 2

What do the screens show for `CCC[C@@H](CN1CCC[C@H]1CN1C(N)=NC[C@H]1CC(C)C)N1C[C@@H](Cc2ccccc2)N(CCc2ccc(Cl)c(Cl)c2)C1=N`?
MC4R antagonist: 29*; MC4R barr agon: 2; bovine MsrA act: -4; MsrA inhibitor: 0; U2OS cAMP counter: -2; MC4R antag conf: 39*

How did O=C(C1CCN(S(=O)(=O)c2cccs2)CC1)N1CCN(c2ccccc2O)CC1 do in these assays?
MC4R antagonist: -6; MC4R barr agon: -1; bovine MsrA act: -3; MsrA inhibitor: 0

Results for CCOc1c(O)ccc(C2NC(=O)NC(C)=C2C(=O)OC)c1[N+](=O)[O-] (stereo not drawn) ?
MC4R antagonist: 30*; MC4R barr agon: -3; bovine MsrA act: -1; MsrA inhibitor: -1; U2OS cAMP counter: -4; MC4R antag conf: -11

What do the screens show for `CC(=O)Nc1cccc(NC(=O)CSc2ncc(C(=O)Nc3ccccc3)c(=O)n2C)c1`?
MC4R antagonist: 30*; MC4R barr agon: -4; bovine MsrA act: -3; MsrA inhibitor: 2; U2OS cAMP counter: 0; MC4R antag conf: 20

Results for COc1ccc(C(CC(=O)c2ccc(C)cc2)C(C#N)C#N)cc1OC (stereo not drawn) ?
MC4R antagonist: 30*; MC4R barr agon: 1; bovine MsrA act: -1; MsrA inhibitor: 1; U2OS cAMP counter: 5; MC4R antag conf: 5

How did COc1ccc(/C=N/NC(=O)CN(C2=NS(=O)(=O)c3ccccc32)c2ccccc2)cc1 do in these assays?
MC4R antagonist: 12; MC4R barr agon: -2; bovine MsrA act: 0; MsrA inhibitor: 2

What do the screens show for `CCOc1ccc(N(CC(=O)N/N=C/c2cccnc2)S(C)(=O)=O)cc1`?
MC4R antagonist: 31*; MC4R barr agon: 1; bovine MsrA act: -3; MsrA inhibitor: 0; U2OS cAMP counter: -1; MC4R antag conf: 1

Results for COc1cc(/C=N/Nc2ccccn2)ccc1O ?
MC4R antagonist: 11; MC4R barr agon: -1; bovine MsrA act: -4; MsrA inhibitor: 4

What do the screens show for `CCOP(=O)(OCC)C(NC(=O)Nc1cccc(Cl)c1)c1ccccc1` (stereo not drawn)?
MC4R antagonist: 30*; MC4R barr agon: 1; bovine MsrA act: -2; MsrA inhibitor: 0; U2OS cAMP counter: -1; MC4R antag conf: 16

How did COC(=O)COc1ccc(S(=O)(=O)N2CCN(c3ccc(F)cc3)CC2)cc1 do in these assays?
MC4R antagonist: 31*; MC4R barr agon: 2; bovine MsrA act: -2; MsrA inhibitor: 2; U2OS cAMP counter: 16*; MC4R antag conf: 46*

How did CCOC(=O)CS(=O)(=O)c1nc(-c2ccc(F)cc2)cc(C(F)(F)F)n1 do in these assays?
MC4R antagonist: 32*; MC4R barr agon: -3; bovine MsrA act: -6; U2OS cAMP counter: 13; MC4R antag conf: -1

How did O=C1NCCNC(=O)c2ccccc2OCCOc2ccccc21 do in these assays?
MC4R antagonist: 16; MC4R barr agon: 6; bovine MsrA act: -3; MsrA inhibitor: 0

What do the screens show for `O=C(c1cccc([N+](=O)[O-])c1)c1ccc2c(c1)OCCOCCOCCOCCO2`?
MC4R antagonist: 35*; MC4R barr agon: 1; bovine MsrA act: -2; MsrA inhibitor: 1; U2OS cAMP counter: 1; MC4R antag conf: 0

Results for O=C(CS(=O)(=O)c1cn(Cc2ccccc2Cl)c2ccccc12)N1CCOCC1 ?
MC4R antagonist: 4; MC4R barr agon: 1; bovine MsrA act: -2; MsrA inhibitor: -1

What do the screens show for `Clc1ccc(OCCCNCc2ccccc2)c(Br)c1`?
MC4R antagonist: 1; MC4R barr agon: 0; bovine MsrA act: -2; MsrA inhibitor: -1
